The test system of data set [1] is ASPC1. Nature of the data set: Anticlonogenic activity against human Aspc-1 cells at 2 uM after 21 days by crystal violet staining based assay relative to control. Format: functional. To be noted: ASPC1, 504 h. In outline: (§1)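 Anchorage-dependent colony formation: AsPC-1 cells seeded at 1000 cells/well in six-well plates and treated with compound. Colony formation is expressed as percent of vehicle treatment. Mean ± SD from at least three independent experiments, each in duplicate.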

Data set [2] has as its target T1, Glutaminase liver isoform, mitochondrial (Homo sapiens, UniProt Q9UI32).
T1 sequence (Q9UI32 whole entry): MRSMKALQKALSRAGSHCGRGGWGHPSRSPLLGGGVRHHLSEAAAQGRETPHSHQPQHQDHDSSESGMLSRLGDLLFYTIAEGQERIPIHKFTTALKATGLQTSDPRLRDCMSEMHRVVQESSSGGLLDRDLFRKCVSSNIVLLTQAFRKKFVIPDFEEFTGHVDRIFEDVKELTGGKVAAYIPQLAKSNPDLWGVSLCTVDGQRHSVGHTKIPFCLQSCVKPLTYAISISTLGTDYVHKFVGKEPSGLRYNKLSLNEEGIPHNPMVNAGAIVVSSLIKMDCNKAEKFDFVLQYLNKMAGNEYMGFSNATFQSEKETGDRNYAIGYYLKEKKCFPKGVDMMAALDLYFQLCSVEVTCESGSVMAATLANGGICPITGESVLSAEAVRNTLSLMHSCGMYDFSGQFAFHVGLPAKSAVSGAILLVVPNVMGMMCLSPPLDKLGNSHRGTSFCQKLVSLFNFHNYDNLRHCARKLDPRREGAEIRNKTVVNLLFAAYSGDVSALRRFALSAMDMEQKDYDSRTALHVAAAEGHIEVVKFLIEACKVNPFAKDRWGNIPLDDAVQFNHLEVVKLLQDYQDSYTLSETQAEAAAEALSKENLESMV
Nature of the data set: Inhibition of recombinant human His-tagged GAB (P56 to V602 residues) expressed in Escherichia coli C41(DE3)pLysS using glutamine as substrate preincubated for 10 mins followed by substrate addition measured after 60 mins by glutamate dehydrogenase coupled enzyme assay.

The target of data set [3] is T2, Glutaminase kidney isoform, mitochondrial (Homo sapiens, UniProt O94925).
T2 sequence (O94925 whole entry): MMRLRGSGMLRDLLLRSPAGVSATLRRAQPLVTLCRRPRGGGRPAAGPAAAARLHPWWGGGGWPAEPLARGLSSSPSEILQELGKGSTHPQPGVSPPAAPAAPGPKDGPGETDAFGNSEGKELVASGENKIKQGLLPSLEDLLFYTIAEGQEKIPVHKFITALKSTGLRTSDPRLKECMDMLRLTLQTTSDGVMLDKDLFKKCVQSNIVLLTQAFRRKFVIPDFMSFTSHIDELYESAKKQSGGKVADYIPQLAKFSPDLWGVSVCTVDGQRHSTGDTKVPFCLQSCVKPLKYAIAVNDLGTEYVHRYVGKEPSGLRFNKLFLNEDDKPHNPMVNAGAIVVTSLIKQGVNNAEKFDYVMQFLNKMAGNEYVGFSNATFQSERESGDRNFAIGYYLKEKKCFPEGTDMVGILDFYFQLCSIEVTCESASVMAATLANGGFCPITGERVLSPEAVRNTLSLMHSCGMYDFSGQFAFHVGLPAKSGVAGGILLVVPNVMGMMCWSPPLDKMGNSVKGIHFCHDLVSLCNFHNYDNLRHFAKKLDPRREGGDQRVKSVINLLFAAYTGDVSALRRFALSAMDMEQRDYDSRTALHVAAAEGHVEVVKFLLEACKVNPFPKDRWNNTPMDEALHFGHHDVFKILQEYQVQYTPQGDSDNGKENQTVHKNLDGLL
The data set is described as follows: Inhibition of recombinant human His-tagged KGA (L123 to L669 residues) expressed in Escherichia coli BL21(DE3)pLysS using glutamine substrate preincubated for 10 mins followed by substrate addition measured after 60 mins by glutamate dehydrogenase coupled enzyme assay.

The target of data set [4] is T2, Glutaminase kidney isoform, mitochondrial. Nature of the data set: Inhibition of recombinant human MCF7 cells derived His-tagged GAC (L123 to S598 residues) expressed in Escherichia coli C41(DE3)pLysS using glutamine as substrate preincubated for 10 mins followed by substrate addition measured after 60 mins by glutamate dehydrogenase coupled enzyme assay. The essentials:
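Human GAC cloned from MCF7 cDNA into pET28a(+) as a His-tagged construct. Expressed in E. coli C41(DE3)pLysS in Terrific Broth with kanamycin, induced with 1 mM IPTG for 6 h at 25 °C. Purified on Ni2+ resin with 500 mM imidazole elution and exchanged into 50 mM NaH2PO4, 50 mM Tris-HCl pH 8.0, 2 mM DTT, 50% glycerol. Activity measured by two-step glutaminase assay.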

The species entered for data set [5] is Homo sapiens. Nature of the data set: Selectivity index, ratio of IC50 for recombinant human His-tagged GAB (P56-V602 residues) expressed in Escherichia coli C41(DE3)pLysS to IC50 for recombinant human His-tagged KGA (L123 to L669 residues) expressed in Escherichia coli BL21(DE3)pLysS.
For data set [6], the system named is ASPC1. The data set is described as follows: Anticlonogenic activity against human Aspc-1 cells at 10 uM after 21 days by crystal violet staining based assay relative to control. In kind it is functional. As to conditions: ASPC1, 504 h. The essentials: as §1
Data set [7] deals with ASPC1. The data set is described as follows: Growth inhibition of human Aspc-1 cells after 72 hrs by MTS assay. As to conditions: ASPC1, 72 h. In kind it is functional, cell-based. In outline: (§2)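 Growth inhibition by MTS viability read-out. Cells seeded in 96-well plates at 4000/well (AsPC-1) or 8500/well (MDA-MB-231). Mean ± SD from at least three independent experiments, each in duplicate.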

Another data set has as its system MDA-MB-231. The data set is described as follows: Growth inhibition of human MDA-MB-231 cells after 72 hrs by MTS assay. In kind it is functional, cell-based. As to conditions: MDA-MB-231, 72 h. The essentials:
as §2

The target of data set [8] is T3, Glutaminase liver isoform, mitochondrial (Homo sapiens) (UniProt Q9UI32).
T3 sequence (whole entry): T1 sequence (Q9UI32 whole entry)
Nature of the data set: Inhibition of human GLS2 in GLS1 deficient human Aspc-1 cells assessed as decrease in cellular glutamate production after 4 hrs by amplex red glutamic acid assay. In outline: (§3)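 GLS-knockout AsPC-1 cells made with GLS-KO ZFN mRNA, single-cell cloned, and grown in glutamine-free RPMI 1640 with 10% FBS. Cells seeded at 30 000/well and grown 24 h at 37 °C. Treated 4 h with 1% DMSO vehicle or 3.13−100 μM inhibitor, washed with PBS, and lysed in NP-40 buffer (4 °C, 20 min). Lysate glutamate measured by Amplex Red. Three independent experiments in duplicate.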

In data set [9] the target is T3, Glutaminase liver isoform, mitochondrial (Homo sapiens). The data set is described as follows: Inhibition of human GLS2 in GLS1 deficient human Aspc-1 cells assessed as decrease in cellular glutamate production at 3.13 to 100 uM after 4 hrs by amplex red glutamic acid assay. In outline:
as §3

The nature of data set [10]: Inhibition of recombinant human His-tagged KGA S384A mutant expressed in Escherichia coli BL21(DE3)pLysS using glutamine substrate preincubated for 10 mins followed by substrate addition measured after 60 mins.
Data set [11] is described as follows: Inhibition of recombinant human His-tagged KGA R387A mutant expressed in Escherichia coli BL21(DE3)pLysS using glutamine substrate preincubated for 10 mins followed by substrate addition measured after 60 mins.
Data set [12] can be described thus: Inhibition of recombinant human His-tagged KGA R387L mutant expressed in Escherichia coli BL21(DE3)pLysS using glutamine substrate preincubated for 10 mins followed by substrate addition measured after 60 mins.
Data set [13] can be described thus: Inhibition of recombinant human His-tagged KGA K507A mutant expressed in Escherichia coli BL21(DE3)pLysS using glutamine substrate preincubated for 10 mins followed by substrate addition measured after 60 mins.
Data set [14] is filed under the species Homo sapiens. The data set is described as follows: Selectivity ratio of IC50 for recombinant human His-tagged KGA S384A mutant expressed in Escherichia coli BL21(DE3)pLysS to IC50 for human His-tagged KGA (L123 to L669 residues) expressed in Escherichia coli BL21(DE3)pLysS.
The species named for data set [15] is Homo sapiens. The data set is described as follows: Selectivity ratio of IC50 for recombinant human His-tagged KGA R387A mutant expressed in Escherichia coli BL21(DE3)pLysS to IC50 for human His-tagged KGA (L123 to L669 residues) expressed in Escherichia coli BL21(DE3)pLysS.
Data set [16] is filed under the species Homo sapiens. Nature of the data set: Selectivity ratio of IC50 for recombinant human His-tagged KGA R387L mutant expressed in Escherichia coli BL21(DE3)pLysS to IC50 for human His-tagged KGA (L123 to L669 residues) expressed in Escherichia coli BL21(DE3)pLysS.
The species entered for data set [17] is Homo sapiens. The data set is described as follows: Selectivity ratio of IC50 for recombinant human His-tagged KGA K507A mutant expressed in Escherichia coli BL21(DE3)pLysS to IC50 for human His-tagged KGA (L123 to L669 residues) expressed in Escherichia coli BL21(DE3)pLysS.
In data set [18] the target is Glutaminase 1/2 (Homo sapiens) (UniProt O94925+Q9UI32). As to conditions: 3.13 to 100 uM.
Compound in data set [19]: Cc1cc(/C=C2\SC(=O)NC2=O)c(C)n1-c1ccc(-c2ccc(/C=C3\SC(=O)NC3=O)cc2)cc1
The data set is described as follows: Mixed-type inhibition of recombinant human KGA (L123 to L669 residues) expressed in Escherichia coli BL21(DE3)pLysS assessed as Vmax for substrate at 0.05 uM using glutamine substrate preincubated for 10 mins followed by substrate addition measured after 60 mins by Linerweaver-Burk plot analysis (reference value: 26.2 +/- 0.2 nmol/min/ug). In outline:
(§4)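 Kinetic analysis on human KGA: glutamine saturation profiles recorded at 0−0.4 μM inhibitor. Km and Vmax derived at each inhibitor concentration to assign the inhibition mode.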

Compound in data set [20]: Cc1cc(/C=C2\SC(=O)NC2=O)c(C)n1-c1ccc(-c2ccc(/C=C3\SC(=O)NC3=O)cc2)cc1
The data set is described as follows: Mixed-type inhibition of recombinant human KGA (L123 to L669 residues) expressed in Escherichia coli BL21(DE3)pLysS assessed as Vmax for substrate at 0.1 uM using glutamine substrate preincubated for 10 mins followed by substrate addition measured after 60 mins by Linerweaver-Burk plot analysis (reference value: 26.2 +/- 0.2 nmol/min/ug). The essentials:
as §4

Compound in data set [21]: Cc1cc(/C=C2\SC(=O)NC2=O)c(C)n1-c1ccc(-c2ccc(/C=C3\SC(=O)NC3=O)cc2)cc1
The data set is described as follows: Mixed-type inhibition of recombinant human KGA (L123 to L669 residues) expressed in Escherichia coli BL21(DE3)pLysS assessed as Vmax for substrate at 0.2 uM using glutamine substrate preincubated for 10 mins followed by substrate addition measured after 60 mins by Linerweaver-Burk plot analysis (reference value: 26.2 +/- 0.2 nmol/min/ug). The essentials:
as §4

Compound in data set [22]: Cc1cc(/C=C2\SC(=O)NC2=O)c(C)n1-c1ccc(-c2ccc(/C=C3\SC(=O)NC3=O)cc2)cc1
The data set is described as follows: Mixed-type inhibition of recombinant human KGA (L123 to L669 residues) expressed in Escherichia coli BL21(DE3)pLysS assessed as Vmax for substrate at 0.4 uM using glutamine substrate preincubated for 10 mins followed by substrate addition measured after 60 mins by Linerweaver-Burk plot analysis (reference value: 26.2 +/- 0.2 nmol/min/ug). The essentials: as §4

Compound in data set [23]: Cc1cc(/C=C2\SC(=O)NC2=O)c(C)n1-c1ccc(-c2ccc(/C=C3\SC(=O)NC3=O)cc2)cc1
Nature of the data set: Mixed-type inhibition of recombinant human KGA (L123 to L669 residues) expressed in Escherichia coli BL21(DE3)pLysS assessed as Km for substrate at 0.05 uM using glutamine substrate preincubated for 10 mins followed by substrate addition measured after 60 mins by Linerweaver-Burk plot analysis (reference value: 25.5 +/- 0.6 mM). In outline: as §4

Compound in data set [24]: Cc1cc(/C=C2\SC(=O)NC2=O)c(C)n1-c1ccc(-c2ccc(/C=C3\SC(=O)NC3=O)cc2)cc1
Nature of the data set: Mixed-type inhibition of recombinant human KGA (L123 to L669 residues) expressed in Escherichia coli BL21(DE3)pLysS assessed as Km for substrate at 0.1 uM using glutamine substrate preincubated for 10 mins followed by substrate addition measured after 60 mins by Linerweaver-Burk plot analysis (reference value: 25.5 +/- 0.6 mM). In outline:
as §4

Activity calls are given as the source filed them. The calls are words filed in the database; no cut-off is given here.

In the data set on ASPC1 [1], `O=C1NC(=O)/C(=C/c2ccc(-c3ccc(-n4c(-c5ccccc5)cc(/C=C5\SC(=O)NC5=O)c4-c4ccccc4)cc3)cc2)S1` registered an inhibition at 2 µM of 79%. The IC50 in [2] turned out to be 261 nM; in data set [3], 45 nM; in data set [4] it was 151 nM; with ASPC1 [7], 10000 nM; in the data set on MDA-MB-231, 13400 nM; in data set [10], 78 nM. Besides, the figures for the IC50 in data set [11], in data set [12] and in data set [13] were 8880 nM, 603 nM and 187 nM, respectively. For the same molecule, the Ratio IC50 amounted to 5.8 in the data set listed under Homo sapiens [5]; 1.7 in the data set filed under Homo sapiens [14]; 197 in the data set filed under Homo sapiens [15]; 13.4 in the data set listed under Homo sapiens [16]; 4.2 in the data set filed under Homo sapiens [17]. The same molecule gave an inhibition at 10 µM in the data set on ASPC1 [6] of 94%. Also, in data set [8], the inhibition result is “Dose-dependent effect”. The inhibition result in data set [9] and in [18] was “Active” in each case.

B1: Glutaminase kidney isoform, mitochondrial (Homo sapiens), O94925 (protein)
chain: T2 sequence (O94925 whole entry)
As to B1, the Vmax came out at 26.3 nmol/min/µg in data set [19], 26.2 nmol/min/µg in [20], 22.9 nmol/min/µg in [21] and 15 nmol/min/µg in [22]. Also, the Km in data set [23] came to 50.9 mM; in data set [24] it was 69.7 mM.

The values above are taken from ChEMBL document CHEMBL4011632, “Design, Synthesis, and Evaluation of Thiazolidine-2,4-dione Derivatives as a Novel Class of Glutaminase Inhibitors” (J Med Chem, 2017).
